{"source": "ChEMBL document CHEMBL5653617", "about": "“Inhibition of BRD4 attenuates tumor cell self-renewal and suppresses stem cell signaling in MYC driven medulloblastoma” (Oncotarget, 2014)", "key": {"[1]": {"test_system": "Daoy", "experiment": "Induction of senescence in human Daoy cells assessed as increase in p21 protein expression at 300 nM by immunoblot analysis", "type": "functional, cell-based", "in_short": "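Protein lysates prepared in RIPA buffer with protease inhibitors. Standard western blot with HRP-conjugated secondary antibodies and chemiluminescent detection.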"}, "[2]": {"test_system": "Daoy", "experiment": "Downregulation of CENPF gene expression in human Daoy cells at 300 nM by GSEA method", "type": "functional, cell-based", "in_short": "(§1)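 Daoy cells treated with DMSO or 300 nM drug. RNA extracted and hybridized to Affymetrix HG-ST2.0 arrays. Analysis in R/Bioconductor with gene set enrichment analysis. Regulated transcripts defined as p < 0.05, FDR < 0.05, fold change < 0.67 (down) or > 1.5 (up).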"}, "[3]": {"test_system": "Daoy", "experiment": "Downregulation of CRIP1 gene expression in human Daoy cells at 300 nM by GSEA method", "type": "functional, cell-based", "in_short": "as §1"}, "[4]": {"biological_target": "Bromodomain-containing protein 4 (Homo sapiens) (UniProt O60885)", "conditions": "Daoy, dose 100.0 nM, time 24-72 hrs, TDE = time-dependent effect"}, "[5]": {"biological_target": "Bromodomain-containing protein 4 (Homo sapiens) (UniProt O60885)", "conditions": "D283 Med, dose 300.0 nM"}, "[6]": {"test_system": "Daoy", "experiment": "Induction of cell cycle arrest in human Daoy cells assessed as S phase cells at 300 nM incubated for 48 hrs by flow cytometry analysis (reference value: 15.39 +/- 1.73%)", "type": "functional"}, "[7]": {"test_system": "D283 Med", "experiment": "Induction of cell cycle arrest in human D283 Med cells assessed as G2/M phase cells at 300 nM incubated for 48 hrs by flow cytometry analysis (reference value: 55.70 +/- 1.50 %)", "type": "functional"}, "[8]": {"test_system": "D458 Med", "experiment": "Induction of cell cycle arrest in human D458 Med cells assessed as S phase cells at 300 nM incubated for 48 hrs by flow cytometry analysis (reference value: 43.54 +/- 3.48%)", "type": "functional"}, "[9]": {"test_system": "Medulloblastoma cell", "experiment": "Induction of cell cycle arrest in patient-derived Medulloblastoma cells assessed as accumulation of cells at G1 phase at 300 nM", "type": "functional, cell-based", "conditions": "Homo sapiens"}, "[10]": {"biological_target": "Bromodomain-containing protein 4 (Homo sapiens) (UniProt O60885)", "conditions": "D283 Med, dose 300.0 nM", "remark": "listed apart in the source"}, "[11]": {"biological_target": "Bromodomain-containing protein 4 (Homo sapiens) (UniProt O60885)", "conditions": "Daoy, dose 300.0 nM"}, "[12]": {"biological_target": "Bromodomain-containing protein 4 (Homo sapiens) (UniProt O60885)", "conditions": "D425 Med, dose 300.0 nM"}, "[13]": {"test_system": "Daoy", "experiment": "Induction of cell cycle arrest in human Daoy cells assessed as accumulation of cells at G1 phase at 300 nM incubated for 48 hrs by flow cytometry analysis (reference value: 50.67 +/- 3.19%)", "type": "functional"}, "[14]": {"test_system": "D283 Med", "experiment": "Inhibition of colony formation in human D283 Med cells at 100 to 300 nM incubated for 8 to 11 days by NBT staining based methyl cellulose colony growth assay", "type": "functional, cell-based", "conditions": "dose 100-300 nM, time 8-11 day", "in_short": "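500 cells/well suspended in DMEM with methyl cellulose (1.3% final) containing 150 or 300 nM drug or DMSO, plated in triplicate. Colonies formed over 8–11 days, then stained with NBT (1 mg/ml) for 24 h at 37 °C. Colonies of ≥50 cells counted.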"}, "[15]": {"biological_target": "Bromodomain-containing protein 4 (Homo sapiens) (UniProt O60885)", "conditions": "D458 Med, dose 300.0 nM"}, "[16]": {"test_system": "Daoy", "experiment": "Induction of senescence in human Daoy cells assessed as increase in p21 mRNA expression at 300 nM by RT-qPCR analysis", "type": "functional, cell-based", "in_short": "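Cells treated with 300 nM drug or DMSO. p16, p21 and p27 mRNA measured by TaqMan qPCR with ΔΔCt quantitation, in triplicate.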"}, "[17]": {"test_system": "D425 Med", "experiment": "Antiproliferative activity in human D425 Med cells assessed as inhibition of cell growth at 300 nM by flow cytometry analysis", "type": "functional, cell-based", "in_short": "(§2)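 ViaCount flow cytometric cell count. Cells seeded in medium, DMSO or drug added 24 h later, cultured a further 48 h. Cells then pelleted, washed, stained with Viacount reagent and counted on a Guava cytometer. Vehicle control DMSO.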"}, "[18]": {"biological_target": "Bromodomain-containing protein 4 (Homo sapiens) (UniProt O60885)", "conditions": "D283 Med, time 24-48 hrs"}, "[19]": {"test_system": "D425 Med", "experiment": "Induction of cell cycle arrest in human D425 Med cells assessed as S phase cells at 300 nM incubated for 48 hrs by flow cytometry analysis (reference value: 28.96 +/- 0.89%)", "type": "functional"}, "[20]": {"test_system": "Daoy", "experiment": "Antitumor activity against human Daoy cells xenografted in athymic nude mice assessed as reduction in tumor growth at 50 mg/kg, ip administered 5 days a week for 4 weeks and measured after 20 days", "type": "functional, organism-based", "conditions": "time 48.0 day", "in_short": "(§3)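 Daoy cells (1.0×10^7 in PBS) injected into the flank of athymic nude mice. Dosing began once tumors were palpable, at a mean of 52 days post inoculation. 50 mg/kg i.p. or DMSO vehicle given 5 days/week for 4 weeks, n=10, with tumors followed a further 20 days. Volume by caliper as π/6 × L × W × H. Body weight recorded 3 times weekly.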"}, "[21]": {"biological_target": "Bromodomain-containing protein 4 (Homo sapiens) (UniProt O60885)", "conditions": "D425 Med, dose 300.0 nM", "remark": "listed apart in the source"}, "[22]": {"test_system": "Daoy", "experiment": "Downregulation of CDC25B gene expression in human Daoy cells at 300 nM by GSEA method", "type": "functional, cell-based", "in_short": "as §1"}, "[23]": {"test_system": "Daoy", "experiment": "Suppression of human Daoy cells self-renewal cultured in serum free condition assessed as reduction in formation of new neurosphere at 300 nM", "type": "functional, cell-based", "in_short": "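Cells grown as neurospheres in serum-free medium for 48 h, dissociated, and seeded in a limiting dilution from 1000 to 1 cell/well, with 300 nM drug or DMSO. After 7 days in serum-free culture, neurospheres per well counted and plotted against cells seeded.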"}, "[24]": {"biological_target": "Bromodomain-containing protein 4 (Homo sapiens) (UniProt O60885)", "conditions": "Daoy, dose 300.0 nM", "remark": "listed apart in the source"}, "[25]": {"biological_target": "Bromodomain-containing protein 4 (Homo sapiens) (UniProt O60885)", "conditions": "D283 Med, dose 300.0 nM", "remark": "listed apart in the source"}, "[26]": {"test_system": "Daoy", "experiment": "Antiproliferative activity in human Daoy cells assessed as inhibition of cell growth at 300 nM by flow cytometry analysis", "type": "functional, cell-based", "in_short": "as §2"}, "[27]": {"experiment": "Toxicity in athymic nude mouse xenografted with human Daoy cells assessed as change in body weight at 50 mg/kg, ip administered 5 days a week for 4 weeks and measured after 20 days", "type": "organism-based", "conditions": "in vivo, 1152 h, time 48 day", "in_short": "as §3"}, "[28]": {"test_system": "D458 Med", "experiment": "Induction of cell cycle arrest in human D458 Med cells assessed as G2/M phase cells at 300 nM incubated for 48 hrs by flow cytometry analysis (reference value: 18.72 +/- 2.62%)", "type": "functional"}, "[29]": {"test_system": "D425 Med", "experiment": "Induction of cell cycle arrest in human D425 Med cells assessed as G2/M phase cells at 300 nM incubated for 48 hrs by flow cytometry analysis (reference value: 37 +/- 0.47%)", "type": "functional"}, "[30]": {"test_system": "D458 Med", "experiment": "Induction of cell cycle arrest in human D458 Med cells assessed as accumulation of cells at G1 phase at 300 nM incubated for 48 hrs by flow cytometry analysis (reference value: 35.85 +/- 1.37%)", "type": "functional"}}, "note": "Calls of active or inactive are those of the source."}
{"smiles": "Cc1sc2c(c1C)C(c1ccc(Cl)cc1)=N[C@@H](CC(=O)OC(C)(C)C)c1nnc(C)n1-2", "values": [{"measurement": "Activity", "setting": "[1]", "result": "Active"}, {"measurement": "Activity", "setting": "[2]", "result": "Active"}, {"measurement": "Activity", "setting": "[3]", "result": "Active"}, {"measurement": "inhibition", "setting": "[4]", "result": "Tde"}, {"measurement": "inhibition", "setting": "[5]", "result": "Active"}, {"measurement": "Activity", "setting": "[6]", "result": 3.736, "unit": "%"}, {"measurement": "Activity", "setting": "[7]", "result": 53.216, "unit": "%"}, {"measurement": "Activity", "setting": "[8]", "result": 26.58, "unit": "%"}, {"measurement": "Activity", "setting": "[9]", "result": "Active"}, {"measurement": "inhibition", "setting": "[10]", "result": "Active"}, {"measurement": "inhibition", "setting": "[11]", "result": "Active"}, {"measurement": "inhibition", "setting": "[12]", "result": "Active"}, {"measurement": "Activity", "setting": "[13]", "result": 79.416, "unit": "%"}, {"measurement": "inhibition", "setting": "[14]", "result": "Active"}, {"measurement": "inhibition", "setting": "[15]", "result": "Active"}, {"measurement": "Activity", "setting": "[16]", "result": "Active"}, {"measurement": "Activity", "setting": "[17]", "result": "Active"}, {"measurement": "inhibition", "setting": "[18]", "result": "Active"}, {"measurement": "Activity", "setting": "[19]", "result": 28.636, "unit": "%"}, {"measurement": "Activity", "setting": "[20]", "result": "Active"}, {"measurement": "inhibition", "setting": "[21]", "result": "Active"}, {"measurement": "Activity", "setting": "[22]", "result": "Active"}, {"measurement": "Activity", "setting": "[23]", "result": "Active"}, {"measurement": "inhibition", "setting": "[24]", "result": "Active"}, {"measurement": "inhibition", "setting": "[25]", "result": "Active"}, {"measurement": "Activity", "setting": "[26]", "result": "Active"}, {"measurement": "Activity", "setting": "[27]", "result": "Non-Toxic"}, {"measurement": "Activity", "setting": "[28]", "result": 23.266, "unit": "%"}, {"measurement": "Activity", "setting": "[29]", "result": 31, "unit": "%"}, {"measurement": "Activity", "setting": "[30]", "result": 46.86, "unit": "%"}]}
